# Test results reported in ChEMBL document CHEMBL1142517, “Discovery of an orally bioavailable small molecule inhibitor of prosurvival B-cell lymphoma 2 proteins” (J Med Chem, 2008).
# Molecular target: Apoptosis regulator Bcl-2 (Homo sapiens, UniProt P10415)
# Test: Displacement of fluorescein labeled Bax peptide from Bcl2 by fluorescence polarization assay
# Conditions: not given
# Sequence of Apoptosis regulator Bcl-2 (P10415 whole entry): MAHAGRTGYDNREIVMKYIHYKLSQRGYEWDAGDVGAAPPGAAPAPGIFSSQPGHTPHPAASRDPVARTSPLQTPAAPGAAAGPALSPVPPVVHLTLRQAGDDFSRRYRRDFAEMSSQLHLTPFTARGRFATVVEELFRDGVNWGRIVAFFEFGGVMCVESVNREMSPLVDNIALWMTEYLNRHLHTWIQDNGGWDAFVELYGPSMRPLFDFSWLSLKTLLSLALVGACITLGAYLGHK
row,Ki [nM],Structure (SMILES)
1,< 1,Cc1cc(S(=O)(=O)NC(=O)c2ccc(N3CCN(Cc4ccccc4-c4ccc(Cl)cc4)CC3)cc2)ccc1N[C@H](CCN(C)C)CSc1ccccc1
2,< 1,CN(C)CC[C@H](CSc1ccccc1)Nc1ccc(S(=O)(=O)NC(=O)c2ccc(N3CCN(Cc4ccccc4-c4ccc(Cl)cc4)CC3)cc2)cc1C(F)(F)F

# Test system: not listed separately
# Test: Cytotoxicity against IL3-dependent mouse FL5.12 cells overexpressing human Bcl-XL assessed as cell viability after 24 hrs by MTS assay in absence of serum
# Assay type: functional, cell-based
# Conditions: FL5.12, 24 h
# How it was run: (§1)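 Mouse FL5.12 cells transfected with Bcl-XL or Bcl-2, deprived of IL-3 (no FBS or WEHI-3B conditioned medium) for 2 days. Then moved to serum-free gelatin medium (3.4 mg/mL bovine gelatin) with serially diluted compound for 24 h. Viability by MTS or CellTiter-Glo. Determinations in duplicate.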
row,Structure (SMILES),EC50 [nM]
1,CN(C)CC[C@H](CSc1ccccc1)Nc1ccc(S(=O)(=O)NC(=O)c2ccc(N3CCN(Cc4ccccc4-c4ccc(Cl)cc4)CC3)cc2)cc1C(F)(F)F,122

# Test system: not listed separately
# Test: Cytotoxicity against IL3-dependent mouse FL5.12 cells overexpressing human Bcl2 assessed as cell viability after 24 hrs by MTS assay in absence of serum
# Assay type: functional, cell-based
# Conditions: FL5.12, 24 h
# How it was run: as §1
row,Structure (SMILES),EC50 [nM]
1,Cc1cc(S(=O)(=O)NC(=O)c2ccc(N3CCN(Cc4ccccc4-c4ccc(Cl)cc4)CC3)cc2)ccc1N[C@H](CCN(C)C)CSc1ccccc1,673
2,CN(C)CC[C@H](CSc1ccccc1)Nc1ccc(S(=O)(=O)NC(=O)c2ccc(N3CCN(Cc4ccccc4-c4ccc(Cl)cc4)CC3)cc2)cc1C(F)(F)F,42

# Test system: not listed separately
# Test: Cmax in Sprague-Dawley rat at 5 mg/kg, po
# Assay type: ADME, organism-based
# Parameters: dose 5 mg/kg, route oral
# Conditions: in vivo
# How it was run: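 Rats (Sprague-Dawley) given 5 mg/kg by oral gavage in 10% DMSO/PEG-400, n = 3. Serial heparinized blood samples. Plasma drug level by LC-MS/MS after acetonitrile protein precipitation, quantified by linear regression of peak-area ratio to internal standard. Concentration–time data fitted multiexponentially.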
row,Cmax [nM],Structure (SMILES)
1,370,CN(C)CC[C@H](CSc1ccccc1)Nc1ccc(S(=O)(=O)NC(=O)c2ccc(N3CCN(Cc4ccccc4-c4ccc(Cl)cc4)CC3)cc2)cc1C(F)(F)F

# Test system: not listed separately
# Test: AUC in Sprague-Dawley rat at 5 mg/kg, po
# Assay type: ADME, organism-based
# Parameters: dose 5 mg/kg, route oral
# Conditions: plasma
# How it was run: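 Sprague-Dawley rats, single 5 mg/kg oral dose by gavage in 10% DMSO in PEG-400, n = 3. Heparinized blood taken before dosing and at set times. Plasma proteins precipitated with acetonitrile, then LC-MS/MS against spiked plasma standards with an internal standard. AUC by linear trapezoidal rule.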
row,AUC [µM·h],Structure (SMILES)
1,4.41,CN(C)CC[C@H](CSc1ccccc1)Nc1ccc(S(=O)(=O)NC(=O)c2ccc(N3CCN(Cc4ccccc4-c4ccc(Cl)cc4)CC3)cc2)cc1C(F)(F)F

# Test system: not listed separately
# Test: Ratio of AUC for Sprague-Dawley rat at 5 mg/kg, po to EC50 for human NCI-H146 cells in presence of 10% human serum
# Assay type: functional
# Conditions: not given
# How it was run: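 The cells were treated for 48 h in medium with 10% human serum, and viability was read by CellTiter-Glo luminescence.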
row,Structure (SMILES),Ratio
1,CN(C)CC[C@H](CSc1ccccc1)Nc1ccc(S(=O)(=O)NC(=O)c2ccc(N3CCN(Cc4ccccc4-c4ccc(Cl)cc4)CC3)cc2)cc1C(F)(F)F,1.8

# Test system: not listed separately
# Test: Cytotoxicity against human NCI-H146 cells assessed as cell viability after 48 hrs in presence of 10% human serum
# Assay type: functional, cell-based
# Conditions: NCI-H146, 48 h
# How it was run: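 NCI-H146 SCLC cells maintained in RPMI 1640 with 10% FBS at 37 °C, 5% CO2. Treated for 48 h in medium with 10% human serum. Viability by CellTiter-Glo luminescence. Values from duplicate runs.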
row,Structure (SMILES),EC50 [nM]
1,Cc1cc(S(=O)(=O)NC(=O)c2ccc(N3CCN(Cc4ccccc4-c4ccc(Cl)cc4)CC3)cc2)ccc1N[C@H](CCN(C)C)CSc1ccccc1,28800
2,CN(C)CC[C@H](CSc1ccccc1)Nc1ccc(S(=O)(=O)NC(=O)c2ccc(N3CCN(Cc4ccccc4-c4ccc(Cl)cc4)CC3)cc2)cc1C(F)(F)F,2460

# Test system: not listed separately
# Test: Oral bioavailability in Sprague-Dawley rat at 5 mg/kg
# Assay type: ADME, organism-based
# Conditions: in vivo
row,bioavailability [%],Structure (SMILES)
1,24,CN(C)CC[C@H](CSc1ccccc1)Nc1ccc(S(=O)(=O)NC(=O)c2ccc(N3CCN(Cc4ccccc4-c4ccc(Cl)cc4)CC3)cc2)cc1C(F)(F)F
